Data as given in ChEMBL document CHEMBL1126854, “A series of penicillin derived C2-symmetric inhibitors of HIV-1 proteinase: synthesis, mode of interaction, and structure-activity relationships” (J Med Chem, 1993).

How the values were obtained:
[1] = test system: Human immunodeficiency virus 1; test: Inhibitory effects on HIV-1 induced syncytium formation in C8166 cells; format: functional, organism-based; conditions: Human immunodeficiency virus 1, C8166
Method in brief: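 C8166 cells were infected with HIV-1 RF at moi 1×10^-3 and plated at 10^5 cells/well. Compound in Me2SO was serially diluted in RPMI 1640 from 50 to 0.05 μg/mL. Cells were kept 3–4 days at 37 °C, 5% CO2, and checked daily for syncytia. Syncytia were scored against untreated infected controls, and EC50 was calculated as 50% reduction of cytopathic effect.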

MT4 = test: Inhibition of cytopathic effect of HIV-1 strain RF in MT-4 cell culture; format: functional, cell-based; conditions: Homo sapiens
Method in brief: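 MT-4 cells at 10^6 cells/mL in RPMI 1640 were infected with HIV-1 RF at moi 2×10^-3 (5×10^4 cells/well). Compound in Me2SO was diluted in 10-fold steps from 100 to 0.01 μg/mL. Cells were kept 7 days at 37 °C, 5% CO2, then given MTT for 60 min. Acidified 2-propanol was added and A540 read. EC50 for 50% inhibition of formazan conversion is the mean of duplicates; toxicity was assayed at the same concentrations.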

[2] = biological target: Human immunodeficiency virus type 1 protease (Human immunodeficiency virus 1, UniProt Q72874); test: Inhibitory activity against HIV-1 Protease
Method in brief: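 Buffer: 20 mM MES pH 6.0, 2 M NaCl, 5 mM DTT, 2 mM EDTA. Compounds in 25% Me2SO over a concentration range. Incubated 60 min at 37 °C with shaking, then filtered; released radioactivity counted by scintillation. IC50 from duplicate means, standardized to a reference-compound control.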

Structure (SMILES) | EC50 [1] [nM] | EC50 (MT4) [nM] | IC50 [2] [nM]
CC1(C)S[C@H]([C@H](NC(=O)Cc2ccccc2)C(=O)NCc2ccccc2)N[C@H]1C(=O)NCCNC(=O)[C@@H]1N[C@@H]([C@H](NC(=O)Cc2ccccc2)C(=O)NCc2ccccc2)SC1(C)C | 60 | 290 | –
CCNC(=O)[C@@H](NC(=O)CCc1ccccc1)[C@@H]1N[C@@H](C(=O)NCCNC(=O)[C@@H]2N[C@@H]([C@H](NC(=O)CCc3ccccc3)C(=O)NCC)SC2(C)C)C(C)(C)S1 | 60 | 3900 | 2.4
COC(=O)[C@@H](NC(=O)Cc1ccccc1)[C@@H]1N[C@@H](C(=O)NCCNC(=O)[C@@H]2N[C@@H]([C@H](NC(=O)Cc3ccccc3)C(=O)OC)SC2(C)C)C(C)(C)S1 | – | > 100000 | –
CCNC(=O)[C@@H](NC(=O)CC(C)C)[C@@H]1N[C@@H](C(=O)NCCNC(=O)[C@@H]2N[C@@H]([C@H](NC(=O)CC(C)C)C(=O)NCC)SC2(C)C)C(C)(C)S1 | – | > 100000 | 8.7
CC1(C)S[C@H]([C@H](NC(=O)Cc2ccccc2)C(N)=O)N[C@H]1C(=O)NCCNC(=O)[C@@H]1N[C@@H]([C@H](NC(=O)Cc2ccccc2)C(N)=O)SC1(C)C | – | > 100000 | –
CC1(C)S[C@H]([C@H](NC(=O)Cc2ccccc2)C(=O)NCc2ccccn2)N[C@H]1C(=O)NCCNC(=O)[C@@H]1N[C@@H]([C@H](NC(=O)Cc2ccccc2)C(=O)NCc2ccccn2)SC1(C)C | – | 80000 | 11
CC1(C)S[C@H]([C@H](NC(=O)Cc2ccccn2)C(=O)NCc2ccc(Cl)cc2)N[C@H]1C(=O)NCCNC(=O)[C@@H]1N[C@@H]([C@H](NC(=O)Cc2ccccn2)C(=O)NCc2ccc(Cl)cc2)SC1(C)C | – | 1900 | 7.5
CCNC(=O)[C@@H](NC(=O)c1ccccc1Cc1ccccc1)[C@@H]1N[C@@H](C(=O)NCCNC(=O)[C@@H]2N[C@@H]([C@H](NC(=O)c3ccccc3Cc3ccccc3)C(=O)NCC)SC2(C)C)C(C)(C)S1 | – | > 100000 | 72
CC1(C)S[C@H]([C@H](NC(=O)Cc2ccccc2)C(=O)OCc2ccccc2)N[C@H]1C(=O)NCCNC(=O)[C@@H]1N[C@@H]([C@H](NC(=O)Cc2ccccc2)C(=O)OCc2ccccc2)SC1(C)C | – | > 100000 | 75
CCNC(=O)[C@@H](NC(=O)/C=C\c1ccccc1)[C@@H]1N[C@@H](C(=O)NCCNC(=O)[C@@H]2N[C@@H]([C@H](NC(=O)/C=C\c3ccccc3)C(=O)NCC)SC2(C)C)C(C)(C)S1 | – | 3200 | 2.9
CCNC(=O)[C@@H](NC(=O)c1ccccc1Oc1ccccc1)[C@@H]1N[C@@H](C(=O)NCCNC(=O)[C@@H]2N[C@@H]([C@H](NC(=O)c3ccccc3Oc3ccccc3)C(=O)NCC)SC2(C)C)C(C)(C)S1 | – | > 100000 | 160
CC(C)(C)OC(=O)CNC(=O)[C@@H](NC(=O)Cc1ccccc1)[C@@H]1N[C@@H](C(=O)NCCNC(=O)[C@@H]2N[C@@H]([C@H](NC(=O)Cc3ccccc3)C(=O)NCC(=O)OC(C)(C)C)SC2(C)C)C(C)(C)S1 | – | 2700 | 21
CC1(C)S[C@H](CNC(=O)Cc2ccccc2)N[C@H]1C(=O)NCCNC(=O)[C@@H]1N[C@@H](CNC(=O)Cc2ccccc2)SC1(C)C | – | – | 7800
CCNC(=O)[C@@H](NC(=O)Cc1ccc(O)cc1)[C@@H]1N[C@@H](C(=O)NCCNC(=O)[C@@H]2N[C@@H]([C@H](NC(=O)Cc3ccc(O)cc3)C(=O)NCC)SC2(C)C)C(C)(C)S1 | – | – | > 12000
CC1(C)S[C@H]([C@@H](CO)NC(=O)Cc2ccccc2)N[C@H]1C(=O)NCCNC(=O)[C@@H]1N[C@@H]([C@@H](CO)NC(=O)Cc2ccccc2)SC1(C)C | – | > 100000 | 140
CC1(C)S[C@H]([C@H](NC(=O)Cc2ccccc2)C(=O)NCC(=O)O)N[C@H]1C(=O)NCCNC(=O)[C@@H]1N[C@@H]([C@H](NC(=O)Cc2ccccc2)C(=O)NCC(=O)O)SC1(C)C | – | > 100000 | 39
CCNC(=O)[C@@H](NC(=O)Cc1cccs1)[C@@H]1N[C@@H](C(=O)NCCNC(=O)[C@@H]2N[C@@H]([C@H](NC(=O)Cc3cccs3)C(=O)NCC)SC2(C)C)C(C)(C)S1 | 5200 | 27000 | 15
CC(C)(C)NC(=O)[C@@H]1C[C@@H]2CCCC[C@@H]2CN1C[C@@H](O)[C@H](Cc1ccccc1)NC(=O)[C@H](CC(N)=O)NC(=O)c1ccc2ccccc2n1 | 0.6 | 4 | –
CCNC(=O)[C@@H](NC(=O)Cc1ccccc1)[C@@H]1N[C@@H](C(=O)NCCNC(=O)[C@@H]2N[C@@H]([C@H](NC(=O)Cc3ccccc3)C(=O)NCC)SC2(C)C)C(C)(C)S1 | – | – | 1300

Structure (SMILES) | EC50 [1] [nM] | EC50 (MT4) [nM] | IC50 [2] [nM]
CC(C)(C)OC(=O)CNC(=O)[C@@H](NC(=O)c1ccccc1-c1ccccc1)[C@@H]1N[C@@H](C(=O)NCCNC(=O)[C@@H]2N[C@@H]([C@H](NC(=O)c3ccccc3-c3ccccc3)C(=O)NCC(=O)OC(C)(C)C)SC2(C)C)C(C)(C)S1 | – | 1600 | 4.1
CN(Cc1ccccc1)C(=O)[C@@H](NC(=O)Cc1ccccc1)[C@@H]1N[C@@H](C(=O)NCCNC(=O)[C@@H]2N[C@@H]([C@H](NC(=O)Cc3ccccc3)C(=O)N(C)Cc3ccccc3)SC2(C)C)C(C)(C)S1 | – | – | 820
CCNC(=O)[C@@H](N)[C@@H]1N[C@@H](C(=O)NCCNC(=O)[C@@H]2N[C@@H]([C@H](N)C(=O)NCC)SC2(C)C)C(C)(C)S1 | – | – | 120000
CCNC(=O)[C@@H](NC(=O)c1ccccc1)[C@@H]1N[C@@H](C(=O)NCCNC(=O)[C@@H]2N[C@@H]([C@H](NC(=O)c3ccccc3)C(=O)NCC)SC2(C)C)C(C)(C)S1 | – | – | 390
CC1(C)S[C@H]([C@@H](COC(=O)c2ccccc2)NC(=O)Cc2ccccc2)N[C@H]1C(=O)NCCNC(=O)[C@@H]1N[C@@H]([C@@H](COC(=O)c2ccccc2)NC(=O)Cc2ccccc2)SC1(C)C | – | – | 70
CN(C)C(=O)[C@@H](NC(=O)Cc1ccccc1)[C@@H]1N[C@@H](C(=O)NCCNC(=O)[C@@H]2N[C@@H]([C@H](NC(=O)Cc3ccccc3)C(=O)N(C)C)SC2(C)C)C(C)(C)S1 | 1700 | 4400 | 5.2
CC1(C)S[C@H]([C@H](NC(=O)Cc2ccccn2)C(=O)NCc2ccccc2)N[C@H]1C(=O)NCCNC(=O)[C@@H]1N[C@@H]([C@H](NC(=O)Cc2ccccn2)C(=O)NCc2ccccc2)SC1(C)C | – | > 10000 | 0.55
CCNC(=O)[C@@H](NC(=O)c1c(-c2ccccc2)noc1C)[C@@H]1N[C@@H](C(=O)NCCNC(=O)[C@@H]2N[C@@H]([C@H](NC(=O)c3c(-c4ccccc4)noc3C)C(=O)NCC)SC2(C)C)C(C)(C)S1 | – | 2500 | 5.4
CC1(C)S[C@H]([C@H](NC(=O)Cc2ccccc2)C(=O)N(CCO)CCO)N[C@H]1C(=O)NCCNC(=O)[C@@H]1N[C@@H]([C@H](NC(=O)Cc2ccccc2)C(=O)N(CCO)CCO)SC1(C)C | – | – | 840
CCNC(=O)[C@@H](NC(=O)Cc1ccccc1)[C@@H]1N[C@@H](C(=O)NCCNC(=O)[C@@H]2N[C@@H](CNC(=O)Cc3ccccc3)SC2(C)C)C(C)(C)S1 | – | > 100000 | 35
CCNC(=O)[C@@H](NC(=O)Cc1ccccc1)[C@@H]1N[C@@H](C(=O)NCCNC(=O)[C@@H]2NCSC2(C)C)C(C)(C)S1 | – | – | 8800
CC1(C)S[C@H]([C@H](NC(=O)Cc2ccccc2)C(=O)NCCO)N[C@H]1C(=O)NCCNC(=O)[C@@H]1N[C@@H]([C@H](NC(=O)Cc2ccccc2)C(=O)NCCO)SC1(C)C | – | > 100000 | 40
CC1(C)S[C@H]([C@H](NC(=O)c2ccccc2-c2ccccc2)C(=O)NCC(=O)O)N[C@H]1C(=O)NCCNC(=O)[C@@H]1N[C@@H]([C@H](NC(=O)c2ccccc2-c2ccccc2)C(=O)NCC(=O)O)SC1(C)C | – | > 100000 | 39
CCNC(=O)[C@@H](NC(=O)c1ccccc1Nc1ccccc1)[C@@H]1N[C@@H](C(=O)NCCNC(=O)[C@@H]2N[C@@H]([C@H](NC(=O)c3ccccc3Nc3ccccc3)C(=O)NCC)SC2(C)C)C(C)(C)S1 | – | – | 4800
CCNC(=O)[C@@H](NC(=O)Cc1ccccn1)[C@@H]1N[C@@H](C(=O)NCCNC(=O)[C@@H]2N[C@@H]([C@H](NC(=O)Cc3ccccn3)C(=O)NCC)SC2(C)C)C(C)(C)S1 | – | > 100000 | 19
CC1(C)S[C@H]([C@H](NC(=O)Cc2ccccc2)C(=O)NCC(F)(F)F)N[C@H]1C(=O)NCCNC(=O)[C@@H]1N[C@@H]([C@H](NC(=O)Cc2ccccc2)C(=O)NCC(F)(F)F)SC1(C)C | 220 | 280 | 4.4
CC1(C)S[C@H]([C@H](NC(=O)c2ccccc2-c2ccccc2)C(=O)NCc2ccccc2)N[C@H]1C(=O)NCCNC(=O)[C@@H]1N[C@@H]([C@H](NC(=O)c2ccccc2-c2ccccc2)C(=O)NCc2ccccc2)SC1(C)C | 130 | 110 | 7.5
CCNC(=O)[C@@H](NC(=O)Cc1ccc2ccccc2c1)[C@@H]1N[C@@H](C(=O)NCCNC(=O)[C@@H]2N[C@@H]([C@H](NC(=O)Cc3ccc4ccccc4c3)C(=O)NCC)SC2(C)C)C(C)(C)S1 | – | – | 820
Cc1cn([C@H]2C[C@H](N=[N+]=[N-])[C@@H](CO)O2)c(=O)[nH]c1=O [ZIDOVUDINE] | 30 | 20 | –
